In ChEMBL document CHEMBL3286225, “Novel carboline derivatives as potent antifungal lead compounds: design, synthesis, and biological evaluation” (ACS Med Chem Lett, 2014):
Values after ≈ are worked out from the molar mass of the structure shown. Active and inactive are the calls of the source. The rule behind the calls is not given here.

How the values were obtained:
[1] = system: Candida albicans; assay: Antifungal activity against fluconazole-sensitive Candida albicans SC5314 after 24 hrs by serial dilution method; type: functional; details: SC5314, 24 h
[2] = system: Candida albicans; assay: Inhibition of biofilm formation of fluconazole-sensitive Candida albicans SC5314 after 48 hrs by XTT assay; type: functional, organism-based
Method in brief: (§1)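 Biofilm formation by C. albicans SC5314 was tested with compound at 2–64 μg/mL. Untreated and fluconazole 64 μg/mL controls were included. Biofilm was quantified by XTT reduction and expressed as % of untreated control. Mean ± SD of three independent experiments; ANOVA and Student t test, p<0.05.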

[3] = biological target: Cytochrome P450 2C9 (Homo sapiens, UniProt P11712); assay: Inhibition of CYP2C9 in human liver microsomes assessed as tolbutamide conversion to 4-hydroxy tolbutamide preincubated for 10 mins followed by NADPH addition measured after 15 mins by LC-MS/MS analysis; type: ADME
[4] = system: Candida parapsilosis; assay: Antifungal activity against Candida parapsilosis ATCC 22019 after 24 hrs by serial dilution method; type: functional; details: Lodderomyces parapsilosis, ATCC 22019, 24 h
[5] = biological target: T1, CYP2C9 (Homo sapiens, UniProt P11712); assay: Inhibition of CYP2C9 in human liver microsomes assessed as tolbutamide conversion to 4-hydroxy tolbutamide at 25 uM preincubated for 10 mins followed by NADPH addition measured after 15 mins by LC-MS/MS analysis relative to control; type: ADME; details: probe tolbutamide
[6] = biological target: Cytochrome P450 3A4 (Homo sapiens, UniProt P08684); assay: Inhibition of CYP3A4 in human liver microsomes assessed as testosterone conversion to 6-hydroxy testosterone preincubated for 10 mins followed by NADPH addition measured after 15 mins by LC-MS/MS analysis; type: ADME
[7] = system: Cryptococcus neoformans; assay: Antifungal activity against Cryptococcus neoformans 32609 after 72 hrs by serial dilution method; type: functional; details: Cryptococcus neoformans, 32609, 72 h
[8] = system: Candida albicans; assay: Fungicidal activity against fluconazole-resistant Candida albicans 103 assessed as growth inhibition at 4 to 32 ug/ml after 12 to 48 hrs; type: functional, organism-based
Method in brief: (§2)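 Time-kill: C. albicans (SC5314 or 103) inoculated at 10^5 CFU/mL, untreated or with drug (2–32 μg/mL; fluconazole 32 μg/mL reference); CFU/mL counted after 0, 12, 24 and 48 h.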

[9] = system: Candida albicans; assay: Inhibition of biofilm formation of fluconazole-sensitive Candida albicans SC5314 at 4 ug/ml after 48 hrs by XTT assay relative to control; type: functional; details: SC5314, 48 h; method in brief: as §1
[10] = biological target: T2, CYP2C19 (Homo sapiens, UniProt P33261); assay: Inhibition of CYP2C19 in human liver microsomes assessed as S-mephenytoin conversion to 4'-hydroxy mephenytoin at 25 uM preincubated for 10 mins followed by NADPH addition measured after 15 mins by LC-MS/MS analysis relative to control; type: ADME; details: probe S-mephenytoin
[11] = system: Candida albicans; assay: Antifungal activity against fluconazole-sensitive Candida albicans SC5314 assessed as reduction in cytoplasmic density at 8 ug/ml after 8 hrs by TEM analysis; type: functional, organism-based
Method in brief: (§3)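 Transmission electron microscopy of C. albicans SC5314 cells exposed to 8 μg/mL for 8 h. Untreated cells and cells given fluconazole 8 μg/mL for 8 h served as controls. Cell wall layers, cytoplasmic density and vacuole shape were compared by eye.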

[12] = system: Candida albicans; assay: Antifungal activity against fluconazole-sensitive Candida albicans SC5314 assessed as necrosis at 8 ug/ml after 8 hrs by TEM analysis; type: functional, organism-based; method in brief: as §3
[13] = biological target: T2, CYP2C19; assay: Inhibition of CYP2C19 in human liver microsomes assessed as S-mephenytoin conversion to 4'-hydroxy mephenytoin at 0.25 uM preincubated for 10 mins followed by NADPH addition measured after 15 mins by LC-MS/MS analysis relative to control; type: ADME; details: probe S-mephenytoin
[14] = system: Candida albicans; assay: Inhibition of biofilm formation of fluconazole-resistant Candida albicans 103 at 32 ug/ml after 48 hrs by XTT assay; type: functional; details: Candida albicans, 103, 48 h
Method in brief: (§4)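 Biofilm formation by C. albicans SC5314 or 103 in presence of 2–64 μg/mL drug (fluconazole 64 μg/mL reference); quantified by XTT reduction as % of blank control; mean ± standard deviation of three independent experiments, ANOVA and Student t test.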

[15] = system: Candida albicans; assay: Antifungal activity against fluconazole-sensitive Candida albicans SC5314 assessed as cell membrane damage at 8 ug/ml after 8 hrs by TEM analysis; type: functional, organism-based
Method in brief: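 Transmission electron microscopy of C. albicans SC5314 cells exposed to 8 μg/mL drug for 8 h; untreated cells as reference; cell wall, membrane, cytoplasm and vacuole morphology inspected.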

[16] = system: Candida albicans; assay: Inhibition of hyphal growth of fluconazole-sensitive Candida albicans SC5314 assessed as appearance of pseudohyphal form at 2 ug/ml after 16 hrs by light microscopic analysis; type: functional, organism-based
Method in brief: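 C. albicans SC5314 was grown in RPMI 1640 at 37 °C for 16 h, without compound or with 2–8 μg/mL. A fluconazole 8 μg/mL control was included. Cell morphology (hyphae, pseudohyphae, budding yeast) was then scored by microscopy.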

[17] = system: Nannizzia gypsea; assay: Antifungal activity against Microsporum gypseum Cmccfmza after 7 days by serial dilution method; type: functional; details: 168 h
[18] = system: Candida albicans; assay: Antifungal activity against fluconazole-resistant Candida albicans 805 after 24 hrs by serial dilution method in presence of fluconazole; type: functional
Method in brief: (§5)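 Tested in combination with fluconazole against each fluconazole-resistant C. albicans strain. Interaction was scored by fractional inhibitory concentration index (FICI): synergy at FICI ≤ 0.5, indifference at 0.5 < FICI ≤ 4, antagonism at FICI > 4.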

[19] = system: Candida albicans; assay: Antifungal activity against fluconazole-resistant Candida albicans 103 after 24 hrs by serial dilution method in presence of fluconazole; type: functional; method in brief: as §5
[20] = system: Candida albicans; assay: Antifungal activity against fluconazole-sensitive Candida albicans SC5314 assessed as change in obtusifoliol composition at 8 ug/ml after 24 hrs by GC-MS analysis relative to control; type: functional
Method in brief: (§6)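 C. albicans SC5314 exposed to 8 μg/mL for 24 h, sterols analysed by GC-MS with cholesterol internal standard; each sterol expressed as % of total sterol fraction versus no-drug control; average of three independent experiments.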

[21] = biological target: T1, CYP2C9; assay: Inhibition of CYP2C9 in human liver microsomes assessed as tolbutamide conversion to 4-hydroxy tolbutamide at 2.5 uM preincubated for 10 mins followed by NADPH addition measured after 15 mins by LC-MS/MS analysis relative to control; type: ADME; details: probe tolbutamide
[22] = system: Candida albicans; assay: Antifungal activity against fluconazole-sensitive Candida albicans SC5314 assessed as thickening of middle sphere of cell wall at 8 ug/ml after 8 hrs by TEM analysis; type: functional, organism-based; method in brief: as §3
[23] = biological target: T1, CYP2C9; assay: Inhibition of CYP2C9 in human liver microsomes assessed as tolbutamide conversion to 4-hydroxy tolbutamide at 0.25 uM preincubated for 10 mins followed by NADPH addition measured after 15 mins by LC-MS/MS analysis relative to control; type: ADME; details: probe tolbutamide
[24] = system: Candida tropicalis; assay: Antifungal activity against Candida tropicalis after 7 days by serial dilution method; type: functional; details: 168 h
[25] = system: Candida albicans; assay: Inhibition of biofilm formation of fluconazole-sensitive Candida albicans SC5314 at 64 ug/ml after 48 hrs by XTT assay relative to control; type: functional; details: SC5314, 48 h; method in brief: as §4
[26] = system: Candida albicans; assay: Antifungal activity against fluconazole-sensitive Candida albicans SC5314 assessed as change in sterol composition at 8 ug/ml after 24 hrs by GC-MS analysis (reference value: 8.5%); type: functional; method in brief: as §6
[27] = system: Candida albicans; assay: Fungicidal activity against fluconazole-sensitive Candida albicans SC5314 assessed as reduction in fungi density after 24 hrs; type: functional, organism-based; method in brief: as §2

T1 sequence (P11712 whole entry): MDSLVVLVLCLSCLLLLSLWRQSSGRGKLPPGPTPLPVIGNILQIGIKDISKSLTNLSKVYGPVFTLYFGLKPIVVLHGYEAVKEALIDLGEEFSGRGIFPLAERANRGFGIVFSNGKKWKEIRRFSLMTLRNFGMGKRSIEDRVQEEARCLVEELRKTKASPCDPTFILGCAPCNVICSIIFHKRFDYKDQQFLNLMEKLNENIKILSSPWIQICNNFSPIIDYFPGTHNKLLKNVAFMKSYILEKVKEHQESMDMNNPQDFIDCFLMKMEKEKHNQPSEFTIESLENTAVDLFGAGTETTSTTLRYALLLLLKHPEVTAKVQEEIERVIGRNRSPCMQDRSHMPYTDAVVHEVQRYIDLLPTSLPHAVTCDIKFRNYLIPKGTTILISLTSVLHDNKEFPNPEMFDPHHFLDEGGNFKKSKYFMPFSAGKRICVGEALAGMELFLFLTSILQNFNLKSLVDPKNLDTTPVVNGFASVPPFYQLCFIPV
T2 sequence (P33261 whole entry): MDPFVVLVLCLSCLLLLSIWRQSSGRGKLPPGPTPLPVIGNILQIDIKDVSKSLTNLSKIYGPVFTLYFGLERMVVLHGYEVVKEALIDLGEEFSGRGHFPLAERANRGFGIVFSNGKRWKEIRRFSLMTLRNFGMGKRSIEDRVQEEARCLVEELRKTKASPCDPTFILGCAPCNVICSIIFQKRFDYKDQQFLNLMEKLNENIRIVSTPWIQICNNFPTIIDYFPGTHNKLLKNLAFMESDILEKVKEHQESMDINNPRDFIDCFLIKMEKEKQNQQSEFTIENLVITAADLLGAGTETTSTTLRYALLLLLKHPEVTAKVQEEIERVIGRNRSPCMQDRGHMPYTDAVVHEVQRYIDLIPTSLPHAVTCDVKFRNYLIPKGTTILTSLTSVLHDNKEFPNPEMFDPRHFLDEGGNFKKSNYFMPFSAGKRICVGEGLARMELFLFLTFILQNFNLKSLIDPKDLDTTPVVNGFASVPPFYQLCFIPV
Chain of Cytochrome P450 2C9 (P11712 whole entry): as the sequence (P11712 whole entry) above
Chain of Cytochrome P450 3A4 (P08684 whole entry): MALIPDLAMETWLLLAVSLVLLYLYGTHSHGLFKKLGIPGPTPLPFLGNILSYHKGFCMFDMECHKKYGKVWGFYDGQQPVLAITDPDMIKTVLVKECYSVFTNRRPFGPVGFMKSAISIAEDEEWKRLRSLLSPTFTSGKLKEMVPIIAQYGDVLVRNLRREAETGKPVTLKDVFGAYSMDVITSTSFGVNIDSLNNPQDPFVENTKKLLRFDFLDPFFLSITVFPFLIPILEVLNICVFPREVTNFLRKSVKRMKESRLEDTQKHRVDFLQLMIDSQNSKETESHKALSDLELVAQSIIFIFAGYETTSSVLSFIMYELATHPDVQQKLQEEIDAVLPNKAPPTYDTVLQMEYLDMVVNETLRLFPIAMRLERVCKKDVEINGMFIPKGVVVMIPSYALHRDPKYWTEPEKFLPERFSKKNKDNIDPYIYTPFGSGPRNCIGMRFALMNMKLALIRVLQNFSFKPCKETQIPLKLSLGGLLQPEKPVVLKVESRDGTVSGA

**Q.** With `Fc1ccc2c(c1)c1c(n2CCCOc2ccc(Cl)cc2)CCNC1` as the compound, how does the MIC80 [1] read?
**A.** 2 µg/mL (≈ 5.57 µM)

**Q.** What about the inhibition [2] of the same compound?
**A.** Dose-dependent effect

**Q.** What about the IC50 [3] of the same compound?
**A.** > 25 µM

**Q.** What about the MIC80 [4] of the same compound?
**A.** 4 µg/mL (≈ 11.1 µM)

**Q.** And the inhibition at 0.25 h, 25 µM [5]?
**A.** 36%

**Q.** What about the IC50 [6] of the same compound?
**A.** 25 µM

**Q.** What about the MIC80 [7] of the same compound?
**A.** 1 µg/mL (≈ 2.79 µM)

**Q.** And the “growth inhibition (GI)” value [8]?
**A.** Active

**Q.** What about the inhibition at 4 µg/mL [9] of the same compound?
**A.** > 50%

**Q.** And the inhibition at 0.25 h, 25 µM [10]?
**A.** 33%

**Q.** What about the Activity [11] of the same compound?
**A.** Active

**Q.** And the Activity [12]?
**A.** Active

**Q.** And the inhibition at 0.25 h, 0.25 µM [13]?
**A.** 4%

**Q.** And the inhibition at 32 µg/mL [14]?
**A.** > 75%

**Q.** And the Activity [15]?
**A.** inactive

**Q.** What about the “growth inhibition (GI)” value [16] of the same compound?
**A.** Active

**Q.** And the MIC80 [17]?
**A.** 1 µg/mL (≈ 2.79 µM)

**Q.** And the “fractional inhibitory concentration index (FICI)” value [18]?
**A.** 0.252

**Q.** What about the “fractional inhibitory concentration index (FICI)” value [19] of the same compound?
**A.** 0.252

**Q.** What about the Activity [20] of the same compound?
**A.** 3.7%

**Q.** What about the inhibition at 0.25 h, 2.5 µM [21] of the same compound?
**A.** 8%

**Q.** And the Activity [22]?
**A.** Active

**Q.** And the inhibition at 0.25 h, 0.25 µM [23]?
**A.** -2%

**Q.** And the MIC80 [24]?
**A.** 4 µg/mL (≈ 11.1 µM)

**Q.** What about the inhibition at 64 µg/mL [25] of the same compound?
**A.** > 80%

**Q.** And the Activity [26]?
**A.** 31.5%

**Q.** And the Activity [27]?
**A.** Active
